Results from ChEMBL document CHEMBL4138315, “Synthesis and Evaluation of a Novel Bivalent Selective Antagonist for the Mu-Delta Opioid Receptor Heterodimer that Reduces Morphine Withdrawal in Mice” (J Med Chem, 2018).
Activity calls are given as the source filed them. The rule behind the calls is not given here.

How the values were obtained:
[1] = molecular target: Opioid receptors; mu & delta (Homo sapiens, UniProt P41143+P35372); assay: Antagonist activity at human MOR expressed in CHO cell membranes mixed with human DOR expressed in CHO cell membranes assessed as inhibition of CYM51010-induced [35S]-GTPgammaS binding preincubated for 5 mins followed by CYM51010 and [35S]-GTPgammaS addition measured after 80 mins; format: functional
Sequence of Opioid receptors; mu & delta (P35372 whole entry, looked up): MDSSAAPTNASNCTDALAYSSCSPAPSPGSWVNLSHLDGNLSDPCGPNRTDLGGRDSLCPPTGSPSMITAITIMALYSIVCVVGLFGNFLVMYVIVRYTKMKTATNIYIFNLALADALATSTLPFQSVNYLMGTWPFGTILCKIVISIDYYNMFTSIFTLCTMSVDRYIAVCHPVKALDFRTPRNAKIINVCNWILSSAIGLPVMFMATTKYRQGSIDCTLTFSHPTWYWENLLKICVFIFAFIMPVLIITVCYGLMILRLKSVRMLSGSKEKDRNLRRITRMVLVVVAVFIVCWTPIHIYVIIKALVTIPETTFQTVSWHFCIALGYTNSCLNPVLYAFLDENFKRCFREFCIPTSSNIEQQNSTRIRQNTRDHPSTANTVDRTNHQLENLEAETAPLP
Sequence of Opioid receptors; mu & delta (P41143 whole entry, looked up): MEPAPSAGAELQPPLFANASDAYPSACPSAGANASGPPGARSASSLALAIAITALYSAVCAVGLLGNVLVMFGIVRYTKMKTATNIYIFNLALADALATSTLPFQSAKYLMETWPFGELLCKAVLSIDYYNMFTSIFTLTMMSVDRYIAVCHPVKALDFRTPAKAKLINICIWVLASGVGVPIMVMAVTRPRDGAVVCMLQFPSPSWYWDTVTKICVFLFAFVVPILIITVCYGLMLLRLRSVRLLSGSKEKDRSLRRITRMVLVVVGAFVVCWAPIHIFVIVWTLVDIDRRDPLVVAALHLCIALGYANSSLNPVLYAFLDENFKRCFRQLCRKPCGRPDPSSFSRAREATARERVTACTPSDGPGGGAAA
Summary of the method: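 MOR-CHO and DOR-CHO membranes mixed at the molar ratio from MDOR-CHO saturation binding (Bmax 7.9 pmol/mg DOR, 1.1 pmol/mg MOR). Antagonist curve preincubated 5 min, then 1 µM CYM51010 and 0.1 nM 35S-GTPγS. Incubated 30°C, 80 min, then filtered and counted. Normalized to CYM51010 alone and vehicle. N = 3 independent experiments in duplicate.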

[2] = molecular target: Delta-type opioid receptor (Homo sapiens, UniProt P41143); assay: Antagonist activity at human DOR expressed in CHO cell membranes assessed as inhibition of CYM51010-induced [35S]-GTPgammaS binding preincubated for 5 mins followed by CYM51010 and [35S]-GTPgammaS addition measured after 80 mins; format: functional; details: cho
Sequence of Delta-type opioid receptor (P41143 whole entry): as the sequence (P41143 whole entry, looked up) above
Summary of the method: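 Membranes from CHO cells stably expressing human opioid receptor (N-terminal tagged) were preincubated 5 min with antagonist concentration curves, then given 1 µM CYM51010 and 0.1 nM 35S-GTPγS; 30°C, 80 min, GF/B filtration, scintillation counting. Normalized to CYM51010 alone (100%) and vehicle (0%). Fits: 1-site for MOR/DOR (IC50), 2-site for MDOR (IC50HIGH). N = 3-4, duplicate, mean ± SEM.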

Homo sapiens = species on record: Homo sapiens; assay: Selectivity ratio of IC50H for human mu-delta opioid receptor heterodimer expressed in CHO cell membranes to IC50 for human DOR expressed in CHO cell membranes; format: cell-based
[3] = molecular target: Kappa-type opioid receptor (Homo sapiens) (UniProt P41145); assay: Antagonist activity at human KOR expressed in CHO cell membranes assessed as inhibition of U50488-induced [35S]-GTPgammaS binding preincubated for 5 mins followed by U50488 and [35S]-GTPgammaS addition measured after 80 mins; format: functional
Sequence of Kappa-type opioid receptor (Homo sapiens) (P41145 whole entry): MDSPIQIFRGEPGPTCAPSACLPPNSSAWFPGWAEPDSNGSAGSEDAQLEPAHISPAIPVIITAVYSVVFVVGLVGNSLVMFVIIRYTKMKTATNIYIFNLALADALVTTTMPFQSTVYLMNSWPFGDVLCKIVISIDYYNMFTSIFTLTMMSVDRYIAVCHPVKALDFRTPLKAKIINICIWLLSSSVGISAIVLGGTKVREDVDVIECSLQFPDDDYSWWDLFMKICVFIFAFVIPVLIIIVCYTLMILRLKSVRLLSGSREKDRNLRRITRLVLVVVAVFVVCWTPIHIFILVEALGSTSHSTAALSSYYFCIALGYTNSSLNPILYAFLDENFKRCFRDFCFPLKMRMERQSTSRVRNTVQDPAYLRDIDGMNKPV
Summary of the method: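 KOR-CHO membranes (human receptor, N-terminal tag), antagonist concentration curve preincubated 5 min, then 1 µM U50,488 plus 0.1 nM 35S-GTPγS added. Incubated 30°C, 80 min; filtration and scintillation counting. Vehicle 0.1% DMSO in assay buffer with 0.1% BSA. Normalized to agonist alone (100%) and vehicle (0%). One-site curve fit; N = 3 independent experiments in duplicate.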

Mus musculus [4] = assay: Antinociceptive activity in icv dosed CD1 mouse assessed as reduction in CYM51010-induced nociception pretreated for 5 mins followed by CYM51010 injection measured up to 2 hrs by tail flick assay; format: functional
Mus musculus [5] = assay: Reduction in morphine dependence expression in acute morphine dependence ICR mouse model assessed as inhibition of naloxone-precipitated jumping behavior at 1 nmol, icv administered 5 mins prior to naloxone injection measured up to 20 mins relative to control; format: functional; set-up: scale not given: the % may be the effect or the level left
Summary of the method: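 Acute dependence: morphine 100 mg/kg sc, then naloxone 10 mg/kg ip 4 h later. 1 nmol icv or vehicle given 5 min before naloxone; one control arm had no naloxone. Mice observed 20 min in plexiglass cylinders; jumps counted, then urine and feces weighed.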

## N[C@@H](Cc1ccc(O)cc1)C(=O)N1Cc2ccccc2C[C@@H]1C(=O)NCC(=O)NCCCCC(=O)N[C@H](CCCCNC(=O)CCCCNC(=O)CNC(=O)[C@@H](Cc1cccc2ccccc12)NC(=O)[C@H](Cc1ccccc1)NC(=O)[C@@H]1CCCN1C(=O)[C@@H](N)Cc1ccc(O)cc1)C(=O)O
[1]
  IC50H: 89 nM
  IC50L: > 1000 nM
[2]
  IC50: 76 nM
Homo sapiens
  Ratio IC50: 89
[3]
  inhibition: inactive
Mus musculus [4]
  A50: 2.04 nmol
  Activity: Dose-dependent effect
Mus musculus [5]
  Activity: 53.2%
